Calls of active or inactive are those of the source. No cut-off for these calls is given here.
Assays:
[1] = molecular target: Transient receptor potential cation channel subfamily M member 8 (Mus musculus) (UniProt Q8R4D5); conditions: Dorsal root ganglion, HEK T-REx, 100 uM
[2] = molecular target: T1, Transient receptor potential cation channel subfamily A member 1 (Homo sapiens, UniProt O75762); experiment: Antagonist activity at TRPA1 isolated from human W138 cells expressed in HEK293T cells assessed as AITC-induced intracellular Ca2+ influx at 100 uM by Fluo-4 AM staining-based fluorescence analysis; assay type: cell-based; conditions: HEK-293T
T1 sequence (O75762 whole entry): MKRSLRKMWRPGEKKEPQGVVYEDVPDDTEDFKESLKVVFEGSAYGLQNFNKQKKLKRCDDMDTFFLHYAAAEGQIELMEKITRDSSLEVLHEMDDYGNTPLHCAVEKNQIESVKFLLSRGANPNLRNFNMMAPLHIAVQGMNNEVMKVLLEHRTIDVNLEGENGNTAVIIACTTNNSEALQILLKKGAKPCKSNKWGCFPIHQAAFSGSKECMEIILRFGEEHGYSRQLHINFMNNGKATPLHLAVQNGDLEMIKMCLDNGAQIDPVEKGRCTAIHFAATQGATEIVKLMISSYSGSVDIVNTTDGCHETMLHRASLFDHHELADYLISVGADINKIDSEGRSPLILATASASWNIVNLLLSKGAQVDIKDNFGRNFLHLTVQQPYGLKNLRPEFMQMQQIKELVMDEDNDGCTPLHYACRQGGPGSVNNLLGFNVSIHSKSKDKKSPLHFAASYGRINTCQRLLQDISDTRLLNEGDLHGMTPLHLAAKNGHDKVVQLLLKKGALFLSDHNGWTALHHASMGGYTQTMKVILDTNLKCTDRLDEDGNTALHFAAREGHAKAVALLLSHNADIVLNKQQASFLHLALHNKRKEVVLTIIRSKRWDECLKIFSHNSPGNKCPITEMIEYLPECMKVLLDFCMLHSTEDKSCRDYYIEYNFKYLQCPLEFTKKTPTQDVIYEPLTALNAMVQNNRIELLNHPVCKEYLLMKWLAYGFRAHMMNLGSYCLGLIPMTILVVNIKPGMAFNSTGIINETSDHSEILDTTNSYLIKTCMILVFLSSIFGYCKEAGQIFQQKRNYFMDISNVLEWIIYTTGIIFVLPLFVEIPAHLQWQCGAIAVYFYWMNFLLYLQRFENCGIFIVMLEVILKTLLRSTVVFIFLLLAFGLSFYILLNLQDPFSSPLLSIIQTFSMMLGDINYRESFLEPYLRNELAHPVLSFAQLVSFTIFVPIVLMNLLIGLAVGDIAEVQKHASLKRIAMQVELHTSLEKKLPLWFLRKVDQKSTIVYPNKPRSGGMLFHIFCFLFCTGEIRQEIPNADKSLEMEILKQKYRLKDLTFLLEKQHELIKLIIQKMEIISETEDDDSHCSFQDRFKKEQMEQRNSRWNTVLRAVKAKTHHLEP

[3] = molecular target: Transient receptor potential cation channel subfamily M member 8 (Mus musculus) (UniProt Q8R4D5); conditions: Dorsal root ganglion, HEK T-REx, 3 to 30 uM
[4] = molecular target: T2, Transient receptor potential cation channel subfamily V member 1 (Homo sapiens, UniProt Q8NER1); experiment: Antagonist activity at human brain TRPV1 expressed in HEK293T cells assessed as inhibition of heat-induced intracellular Ca2+ influx measured for 42 mins by fluorescence-based assay; assay type: cell-based, HEK-293T
T2 sequence (Q8NER1 whole entry): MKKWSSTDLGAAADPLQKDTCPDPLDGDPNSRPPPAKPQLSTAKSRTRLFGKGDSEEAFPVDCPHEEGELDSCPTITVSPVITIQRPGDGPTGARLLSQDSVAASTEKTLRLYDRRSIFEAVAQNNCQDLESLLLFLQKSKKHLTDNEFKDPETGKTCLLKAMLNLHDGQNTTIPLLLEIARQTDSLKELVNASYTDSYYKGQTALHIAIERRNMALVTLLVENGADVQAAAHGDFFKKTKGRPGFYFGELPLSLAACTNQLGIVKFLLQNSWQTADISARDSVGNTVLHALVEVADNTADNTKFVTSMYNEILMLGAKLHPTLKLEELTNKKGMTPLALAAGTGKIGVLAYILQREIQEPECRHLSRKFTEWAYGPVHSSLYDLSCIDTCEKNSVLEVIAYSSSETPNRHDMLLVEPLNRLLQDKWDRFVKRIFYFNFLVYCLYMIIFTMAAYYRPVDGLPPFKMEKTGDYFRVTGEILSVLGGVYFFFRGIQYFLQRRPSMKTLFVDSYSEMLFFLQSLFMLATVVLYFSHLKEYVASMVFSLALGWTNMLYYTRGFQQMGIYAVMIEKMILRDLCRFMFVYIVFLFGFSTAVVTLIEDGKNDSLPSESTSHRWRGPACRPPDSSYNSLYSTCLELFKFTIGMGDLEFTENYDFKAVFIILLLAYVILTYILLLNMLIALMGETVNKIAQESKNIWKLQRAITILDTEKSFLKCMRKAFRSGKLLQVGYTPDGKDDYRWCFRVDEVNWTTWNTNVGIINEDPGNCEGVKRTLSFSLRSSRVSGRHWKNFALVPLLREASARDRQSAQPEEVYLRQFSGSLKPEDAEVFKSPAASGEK
How it was run: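 hTRPV1-HEK293T, Fluo-4 loaded; antagonist pretreated 3 min, plate heated from 40 to 45 °C, Ca2+ signal recorded 42 min. Data as % of heat response; IC50 from dose curve; n = 4−10.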

[5] = molecular target: T3, Transient receptor potential cation channel subfamily V member 3 (Homo sapiens) (UniProt Q8NET8); experiment: Antagonist activity at human TRPV3 expressed in HEK293T cells assessed as menthol-induced intracellular Ca2+ influx at 100 uM by Fluo-4 AM staining-based fluorescence analysis; assay type: cell-based; conditions: HEK-293T
T3 sequence (whole entry): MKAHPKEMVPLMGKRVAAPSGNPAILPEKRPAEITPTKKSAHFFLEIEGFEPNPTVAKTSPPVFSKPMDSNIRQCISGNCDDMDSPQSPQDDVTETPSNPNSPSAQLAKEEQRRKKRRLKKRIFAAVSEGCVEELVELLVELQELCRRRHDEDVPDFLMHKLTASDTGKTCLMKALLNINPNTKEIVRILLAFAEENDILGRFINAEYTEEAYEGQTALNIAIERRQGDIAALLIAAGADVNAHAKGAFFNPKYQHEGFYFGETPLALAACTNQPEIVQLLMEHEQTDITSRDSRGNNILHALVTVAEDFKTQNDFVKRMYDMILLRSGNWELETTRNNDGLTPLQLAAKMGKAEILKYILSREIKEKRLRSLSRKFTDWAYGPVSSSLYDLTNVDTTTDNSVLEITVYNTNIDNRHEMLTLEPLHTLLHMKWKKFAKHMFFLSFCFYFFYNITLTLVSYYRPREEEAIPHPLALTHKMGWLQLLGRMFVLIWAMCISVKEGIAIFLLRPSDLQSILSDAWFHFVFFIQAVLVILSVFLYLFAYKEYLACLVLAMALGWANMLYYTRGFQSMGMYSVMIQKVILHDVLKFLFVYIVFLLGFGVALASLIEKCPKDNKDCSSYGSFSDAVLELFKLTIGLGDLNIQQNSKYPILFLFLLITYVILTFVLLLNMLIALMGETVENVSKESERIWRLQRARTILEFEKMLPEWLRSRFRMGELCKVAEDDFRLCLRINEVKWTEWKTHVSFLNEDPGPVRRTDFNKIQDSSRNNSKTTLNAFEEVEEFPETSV
How it was run: (§1)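 hTRPV3 transiently expressed in HEK293T; loading and assay at 25 °C, Fluo-4 with probenecid buffer pH 7.4. Agonist 100 and 300 μM menthol, 5 μM ruthenium red as reference; 100 μM compound alone or pretreated 3 min. Data as % of 1000 μM menthol.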

[6] = molecular target: Transient receptor potential cation channel subfamily M member 8 (Mus musculus, UniProt Q8R4D5); experiment: (§2) Antagonist at TRPM8 isolated from mouse dorsal root ganglion cells expressed in HEK T-REx cells assessed as inhibition of menthol-induced intracellular Ca2+ influx by fluorescence-based assay; assay type: cell-based
Transient receptor potential cation channel subfamily M member 8, sequence (Q8R4D5 whole entry): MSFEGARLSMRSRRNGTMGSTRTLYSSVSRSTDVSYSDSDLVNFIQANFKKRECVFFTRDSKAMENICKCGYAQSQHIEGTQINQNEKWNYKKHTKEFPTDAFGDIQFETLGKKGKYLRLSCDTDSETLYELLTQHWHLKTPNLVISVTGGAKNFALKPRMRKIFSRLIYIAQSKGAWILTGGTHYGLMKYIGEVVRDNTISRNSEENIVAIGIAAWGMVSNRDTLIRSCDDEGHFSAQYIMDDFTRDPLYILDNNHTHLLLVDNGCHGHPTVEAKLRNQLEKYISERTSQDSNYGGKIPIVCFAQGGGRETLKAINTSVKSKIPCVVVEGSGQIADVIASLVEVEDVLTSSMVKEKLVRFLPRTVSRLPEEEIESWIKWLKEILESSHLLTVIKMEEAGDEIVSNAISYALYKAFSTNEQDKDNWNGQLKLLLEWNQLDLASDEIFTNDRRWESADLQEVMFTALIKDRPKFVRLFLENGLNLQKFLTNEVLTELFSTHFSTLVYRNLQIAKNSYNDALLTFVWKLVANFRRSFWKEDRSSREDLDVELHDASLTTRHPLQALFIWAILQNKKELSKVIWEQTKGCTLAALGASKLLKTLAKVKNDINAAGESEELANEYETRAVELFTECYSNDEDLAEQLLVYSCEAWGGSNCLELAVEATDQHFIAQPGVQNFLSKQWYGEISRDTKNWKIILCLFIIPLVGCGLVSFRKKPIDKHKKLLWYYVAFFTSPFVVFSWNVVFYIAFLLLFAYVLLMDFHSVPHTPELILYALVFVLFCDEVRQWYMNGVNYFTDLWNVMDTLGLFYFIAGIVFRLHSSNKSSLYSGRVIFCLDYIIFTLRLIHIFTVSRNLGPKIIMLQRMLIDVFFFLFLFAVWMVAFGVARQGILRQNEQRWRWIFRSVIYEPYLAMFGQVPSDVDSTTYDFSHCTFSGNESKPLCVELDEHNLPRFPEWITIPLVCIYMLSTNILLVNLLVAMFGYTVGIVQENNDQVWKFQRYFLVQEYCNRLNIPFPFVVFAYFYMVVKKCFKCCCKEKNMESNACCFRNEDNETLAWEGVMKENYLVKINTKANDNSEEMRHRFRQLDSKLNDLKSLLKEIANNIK
How it was run: (§3)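 Tetracycline-induced mTRPM8 in HEK T-REx, Fluo-4 Ca2+ at 37 °C. Antagonists (e.g. 0.01−100 μM, CNA up to 500 μM) preincubated 3 min before 10 μM menthol. IC50 from dose−inhibition curves, data as % of 10 μM menthol; n = 4−12.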

[7] = molecular target: Transient receptor potential cation channel subfamily M member 8 (Mus musculus) (UniProt Q8R4D5); experiment: as §2; assay type: cell-based
How it was run: as §3

[8] = molecular target: T2, Transient receptor potential cation channel subfamily V member 1; experiment: Competitive antagonist activity at human brain TRPV1 expressed in HEK293T cells assessed as inhibition of CAP-induced intracellular Ca2+ influx preincubated for 3 mins followed by CAP challenge; assay type: cell-based; conditions: HEK-293T
How it was run: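 hTRPV1-HEK293T, Fluo-4 Ca2+ at 37 °C; antagonist (0.3−100 μM) preincubated 3 min then 0.01 μM capsaicin; DMSO final 0.1−1%. IC50 from dose−inhibition curves; data as % of 10 μM capsaicin.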

[9] = molecular target: Transient receptor potential cation channel subfamily M member 8 (Mus musculus) (UniProt Q8R4D5); conditions: Dorsal root ganglion, HEK T-REx, 100 uM; remark: listed apart in the source
[10] = molecular target: Transient receptor potential cation channel subfamily M member 8 (Mus musculus) (UniProt Q8R4D5); conditions: Dorsal root ganglion, HEK T-REx, 100 uM; remark: listed apart in the source
[11] = molecular target: Transient receptor potential cation channel subfamily M member 8 (Mus musculus) (UniProt Q8R4D5); conditions: Dorsal root ganglion, HEK T-REx, 3 to 30 uM; remark: listed apart in the source
[12] = molecular target: Transient receptor potential cation channel subfamily M member 8 (Mus musculus) (UniProt Q8R4D5); conditions: Dorsal root ganglion, HEK T-REx, 10 to 50 uM
[13] = molecular target: T1, Transient receptor potential cation channel subfamily A member 1; experiment: Agonist activity at TRPA1 isolated from human W138 cells expressed in HEK293T cells assessed as intracellular Ca2+ influx by Fluo-4 AM staining-based fluorescence analysis; assay type: cell-based
How it was run: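 Tetracycline-induced (1 μg/mL) stable hTRPA1 in HEK T-REx cells, Fluo-4 AM loaded (3 μM, 1 h, 37 °C) in HEPES buffer pH 7.4 with probenecid; Ca2+ read at 37 °C. Responses as % of 5 μM ionomycin or of 100 μM AITC; TREx cells without TRPA1 as control; n = 4−8.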

[14] = molecular target: T3, Transient receptor potential cation channel subfamily V member 3 (Homo sapiens); experiment: Agonist activity at human TRPV3 expressed in HEK293T cells assessed as intracellular Ca2+ influx at 100 uM by Fluo-4 AM staining-based fluorescence analysis; assay type: cell-based; conditions: HEK-293T
How it was run: as §1

[15] = molecular target: Transient receptor potential cation channel subfamily M member 8 (Mus musculus) (UniProt Q8R4D5); conditions: Dorsal root ganglion, HEK T-REx, 3 to 30 uM; remark: listed apart in the source
[16] = molecular target: T2, Transient receptor potential cation channel subfamily V member 1; experiment: Agonist activity at human brain TRPV1 expressed in HEK293T cells assessed as intracellular Ca2+ influx at 100 uM by Fluo-4 AM staining-based fluorescence analysis; assay type: cell-based; conditions: HEK-293T
How it was run: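 Stable hTRPV1 in HEK293T (G418 selected), Fluo-4 loaded, 37 °C. 100 μM compound alone, or pretreated 3 min before 0.01 μM capsaicin; 10 μM BCTC reference. Data as % of 10 μM capsaicin.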

Transient receptor potential cation channel subfamily M member 8 (Mus musculus), sequence (Q8R4D5 whole entry): as above

Q: Which inhibition [1] does the source give for `CC[C@H]1C[C@@H]2CN3CCc4c([nH]c5ccc(OC)cc45)[C@](C(=O)OC)(C2)[C@H]13` [VOACANGINE] here?
A: Active

Q: What about the Activity [2] of the same compound?
A: inactive

Q: What about the inhibition [3] of the same compound?
A: inactive

Q: What about the IC50 [4] of the same compound?
A: 24 µM

Q: And the inhibition ([4]; HEK-293T)?
A: Dose-dependent effect

Q: And the Activity [5]?
A: inactive

Q: What about the IC50 [6] of the same compound?
A: 9 µM

Q: What about the inhibition [7] of the same compound?
A: Dose-dependent effect

Q: What about the inhibition [8] of the same compound?
A: Active

Q: What about the inhibition [9] of the same compound?
A: Active

Q: And the inhibition [10]?
A: Active

Q: What about the inhibition [11] of the same compound?
A: Active

Q: And the inhibition [12]?
A: Active

Q: And the EC50 [13]?
A: 8 µM

Q: What about the Activity ([13]; HEK-293T) of the same compound?
A: Dose-dependent effect

Q: What about the Activity [14] of the same compound?
A: inactive

Q: What about the inhibition [15] of the same compound?
A: Active

Q: And the Activity [16]?
A: inactive

— ChEMBL document CHEMBL3108739, “Activation and inhibition of thermosensitive TRP channels by voacangine, an alkaloid present in Voacanga africana, an African tree” (J Nat Prod, 2014)
